Legend:
[1] = target: wild-type LmPYK (Leishmania mexicana, UniProt Q27686); test: qHTS / LmPYK activity assay; assay type: biochemical
[2] = Chemical stability; settings: hydrolysis of the linkage to saccharin moiety
[3] = target: HsRPYK (Homo sapiens, UniProt P30613); test: Inhibition of HsRPYK; assay type: biochemical
[4] = target: Lys335Arg mutant of LmPYK (Leishmania mexicana, UniProt Q27686, K336R); test: PYK inhibitor assay with Lys335Arg mutant; assay type: biochemical; settings: 50 µM DBS, 0.4 mM PEP, identical assay conditions to wild-type
[5] = target: rabbit lactate dehydrogenase (Oryctolagus cuniculus, UniProt P13491); test: Inhibition of coupling enzyme lactate dehydrogenase; assay type: biochemical; settings: active-site Lys56
[6] = Solubility; assay type: physicochemical; settings: relative to original screening hit NCGC00186526
[7] = target: LmPYK (Leishmania mexicana, UniProt Q27686); test: PYK inhibitor assay; assay type: biochemical
Procedure, shortened: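 Pre-incubation mix held at 25 °C: LmPYK 1.6 U/mL, 0.4 mM PEP, 3.2 U/mL lactate dehydrogenase and 0.2 mM NADH in 50 mM TEA pH 7.2, 100 mM KCl, 3 mM MgCl2, 10% glycerol. Test compound (final 50 µM, from DMSO stock) added last; buffer-only control. Every 20 min […], an aliquot was started with 0.2 mM ADP (final). A340 decrease followed for 2 min. Initial rate expressed as % of control.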

[8] = test system: four human PYK isoenzymes; test: Irreversible inhibition of human PYK isoenzymes; assay type: biochemical

HsRPYK, sequence (P30613 whole entry): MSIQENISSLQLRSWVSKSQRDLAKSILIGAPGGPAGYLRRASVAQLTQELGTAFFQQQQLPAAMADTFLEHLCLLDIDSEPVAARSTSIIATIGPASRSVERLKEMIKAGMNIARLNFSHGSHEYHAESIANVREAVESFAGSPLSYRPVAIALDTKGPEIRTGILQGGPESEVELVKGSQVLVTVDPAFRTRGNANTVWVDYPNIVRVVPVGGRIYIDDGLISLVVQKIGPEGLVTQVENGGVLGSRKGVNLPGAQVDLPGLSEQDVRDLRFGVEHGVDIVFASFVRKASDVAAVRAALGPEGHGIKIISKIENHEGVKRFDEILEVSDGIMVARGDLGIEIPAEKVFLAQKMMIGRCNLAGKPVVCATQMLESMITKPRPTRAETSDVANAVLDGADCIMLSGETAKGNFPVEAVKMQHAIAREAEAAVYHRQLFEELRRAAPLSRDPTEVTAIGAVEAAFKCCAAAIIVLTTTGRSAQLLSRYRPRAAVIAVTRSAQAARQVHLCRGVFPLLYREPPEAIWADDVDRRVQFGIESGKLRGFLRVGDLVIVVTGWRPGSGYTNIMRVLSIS

SMILES | IC50 [1] [µM] | stability [2] | IC50 [3] [µM] | change in activity over time [4] | inhibition of rabbit lactate dehydrogenase [5] | solubility [6] | time to maximal inhibition ([7]; 50 µM DBS, 25 °C) | inhibition at 50 µM ([7]; read-out: Maximal inhibition) [%] | irreversible inhibition [8]
Cc1ccc(C)c(OC2=NS(=O)(=O)c3ccccc32)c1 [NCGC00186526] | 10 |  |  |  |  |  |  |  | 
Cc1ccc(C)c(SC2=NS(=O)(=O)c3ccccc32)c1 [NCGC00188411] | 5 | Stable |  |  |  |  |  |  | 
O=C(O)c1ccc(SC2=NS(=O)(=O)c3ccccc32)cc1 [DBS, 4-[(1,1-dioxo-1,2-benzothiazol-3-yl)sulfanyl]benzoic acid] |  | improved stability and solubility profiles | 8 | essentially no change in activity over time | inability of DBS to inhibit | improved stability and solubility profiles | ~ 250 min | ~80 | irreversibly inhibited

— publication PMC3498827 (The Biochemical journal, 2012)
